Assay [1] has as its target Serine/threonine-protein kinase 26 (Homo sapiens) (UniProt Q9P289). In words: Inhibition of MST4 at 1 uM.
In assay [2] the target is Homeodomain-interacting protein kinase 2 (Homo sapiens) (UniProt Q9H2X6). In words: Inhibition of HIPK2 at 1 uM.
The target of assay [3] is Citron Rho-interacting kinase (Homo sapiens) (UniProt O14578). As to the kind of experiment: Inhibition of CIT at 1 uM.
In assay [4] the target is Interferon-induced, double-stranded RNA-activated protein kinase (Homo sapiens) (UniProt P19525). As to the kind of experiment: Inhibition of PRKR at 1 uM.
Assay [5] deals with Mitogen-activated protein kinase kinase kinase kinase 4 (Homo sapiens) (UniProt O95819). As to the kind of experiment: Inhibition of MAP4K4 at 1 uM. Put shortly:
(§1)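 Single-concentration screen on the Ambit KINOMEscan platform, run against a panel of 250–400 kinases. Per-kinase inhibition was also summarized as S(90), the fraction of kinases inhibited by more than 90%.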

Assay [6] addresses Phosphorylase b kinase gamma catalytic chain, skeletal muscle/heart isoform (Homo sapiens) (UniProt Q16816). In words: Inhibition of PHKG1 at 1 uM.
Assay [7] deals with Ribosomal protein S6 kinase alpha-4 (Homo sapiens) (UniProt O75676). As to the kind of experiment: Inhibition of RPS6KA4 C-terminal domain2 at 1 uM.
In assay [8] the target is Mitogen-activated protein kinase 1 (Homo sapiens) (UniProt P28482). In words: Inhibition of ERK2 at 1 uM. In outline:
(§2)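 Single-concentration screen using Ambit Bioscience KINOMEscan technology across a panel of 250–400 kinases. Per-kinase inhibition from this screen was summarized as S(90), the fraction of kinases inhibited by more than 90%.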

Assay [9] deals with Epidermal growth factor receptor (Homo sapiens) (UniProt P04626+P00533+Q15303+P21860). As to the kind of experiment: Inhibition of EGFR L747-T751del, Sins mutant at 1 uM. Format: protein assay. Put shortly:
as §2

For assay [10], the target named is Fibroblast growth factor receptor 4 (Homo sapiens) (UniProt P22455). In words: Inhibition of FGFR4 at 1 uM. In outline:
as §1

The target of assay [11] is Ribosomal protein S6 kinase alpha-5 (Homo sapiens) (UniProt O75582). As to the kind of experiment: Inhibition of RPS6KA5 C-terminal domain2 at 1 uM.
Chain of Ribosomal protein S6 kinase alpha-5 (Homo sapiens) (O75582 whole entry, looked up, the tested form may be a part): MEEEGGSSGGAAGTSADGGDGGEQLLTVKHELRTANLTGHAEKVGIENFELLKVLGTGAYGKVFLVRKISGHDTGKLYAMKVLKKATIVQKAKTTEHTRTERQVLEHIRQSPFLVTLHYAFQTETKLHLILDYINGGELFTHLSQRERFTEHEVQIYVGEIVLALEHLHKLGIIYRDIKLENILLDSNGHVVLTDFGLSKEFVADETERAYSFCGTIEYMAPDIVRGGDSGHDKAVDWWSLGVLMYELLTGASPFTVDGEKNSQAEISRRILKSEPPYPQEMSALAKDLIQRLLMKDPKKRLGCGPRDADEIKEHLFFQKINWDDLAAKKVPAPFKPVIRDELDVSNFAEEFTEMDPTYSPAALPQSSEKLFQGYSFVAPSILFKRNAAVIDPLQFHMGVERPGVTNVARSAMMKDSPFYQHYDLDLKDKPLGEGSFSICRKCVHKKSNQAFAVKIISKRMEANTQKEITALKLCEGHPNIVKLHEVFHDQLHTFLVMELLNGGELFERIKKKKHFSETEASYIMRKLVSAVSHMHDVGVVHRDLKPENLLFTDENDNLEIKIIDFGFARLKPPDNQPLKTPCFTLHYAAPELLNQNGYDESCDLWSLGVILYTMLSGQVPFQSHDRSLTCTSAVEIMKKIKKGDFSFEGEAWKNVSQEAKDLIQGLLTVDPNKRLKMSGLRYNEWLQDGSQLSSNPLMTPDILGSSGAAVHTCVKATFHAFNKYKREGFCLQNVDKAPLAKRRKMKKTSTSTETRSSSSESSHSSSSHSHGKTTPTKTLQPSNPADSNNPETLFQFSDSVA
For assay [12], the target named is Proto-oncogene tyrosine-protein kinase Src (Homo sapiens) (UniProt P12931). As to the kind of experiment: Inhibition of SRC at 1 uM.
Chain of Proto-oncogene tyrosine-protein kinase Src (Homo sapiens) (P12931 2-536 limits assumed): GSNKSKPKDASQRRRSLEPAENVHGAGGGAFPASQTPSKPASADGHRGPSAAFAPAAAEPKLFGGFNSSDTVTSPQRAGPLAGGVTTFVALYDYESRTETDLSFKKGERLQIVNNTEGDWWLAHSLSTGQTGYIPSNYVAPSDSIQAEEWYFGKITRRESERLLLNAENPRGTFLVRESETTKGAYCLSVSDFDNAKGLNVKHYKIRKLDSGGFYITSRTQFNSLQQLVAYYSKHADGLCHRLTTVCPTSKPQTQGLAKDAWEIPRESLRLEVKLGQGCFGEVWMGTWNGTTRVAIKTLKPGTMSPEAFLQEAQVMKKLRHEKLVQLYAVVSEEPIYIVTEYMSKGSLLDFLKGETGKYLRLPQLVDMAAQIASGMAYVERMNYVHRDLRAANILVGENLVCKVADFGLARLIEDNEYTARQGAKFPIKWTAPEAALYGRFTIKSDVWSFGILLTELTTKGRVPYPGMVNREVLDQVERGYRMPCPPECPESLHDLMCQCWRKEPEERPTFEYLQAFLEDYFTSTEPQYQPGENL
The target of assay [13] is T1, cGMP-dependent protein kinase 1 (Homo sapiens) (UniProt Q13976).
T1 sequence (whole entry): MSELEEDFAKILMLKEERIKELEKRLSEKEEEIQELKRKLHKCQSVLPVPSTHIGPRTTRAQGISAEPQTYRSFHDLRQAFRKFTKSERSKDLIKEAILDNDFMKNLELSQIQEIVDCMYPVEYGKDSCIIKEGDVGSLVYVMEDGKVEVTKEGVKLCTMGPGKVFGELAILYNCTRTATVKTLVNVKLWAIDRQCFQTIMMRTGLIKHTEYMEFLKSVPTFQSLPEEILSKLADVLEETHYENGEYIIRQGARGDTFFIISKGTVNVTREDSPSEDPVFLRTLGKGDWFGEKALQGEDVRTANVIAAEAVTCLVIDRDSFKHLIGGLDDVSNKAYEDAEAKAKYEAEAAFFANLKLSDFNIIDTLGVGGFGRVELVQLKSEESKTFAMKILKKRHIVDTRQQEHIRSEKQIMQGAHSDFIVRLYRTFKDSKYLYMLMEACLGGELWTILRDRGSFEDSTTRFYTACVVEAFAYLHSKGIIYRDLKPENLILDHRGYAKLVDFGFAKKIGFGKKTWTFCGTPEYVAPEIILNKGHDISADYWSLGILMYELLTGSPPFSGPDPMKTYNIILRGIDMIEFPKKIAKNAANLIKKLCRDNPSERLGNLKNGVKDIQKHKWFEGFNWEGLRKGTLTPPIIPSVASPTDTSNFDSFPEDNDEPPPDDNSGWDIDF
In words: Inhibition of PRKG1 at 1 uM.

Assay [14] addresses Atypical kinase COQ8A, mitochondrial (Homo sapiens) (UniProt Q8NI60). As to the kind of experiment: Inhibition of ADCK3 at 1 uM. In outline: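 Ambit KINOMEscan screen at a single concentration across a 250–400 kinase panel, recorded as percent inhibition. Selectivity was expressed as S(90), the fraction of kinases inhibited >90%.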
The target of assay [15] is T2, Calcium/calmodulin-dependent protein kinase type IV (Homo sapiens) (UniProt Q16566).
T2 sequence (whole entry): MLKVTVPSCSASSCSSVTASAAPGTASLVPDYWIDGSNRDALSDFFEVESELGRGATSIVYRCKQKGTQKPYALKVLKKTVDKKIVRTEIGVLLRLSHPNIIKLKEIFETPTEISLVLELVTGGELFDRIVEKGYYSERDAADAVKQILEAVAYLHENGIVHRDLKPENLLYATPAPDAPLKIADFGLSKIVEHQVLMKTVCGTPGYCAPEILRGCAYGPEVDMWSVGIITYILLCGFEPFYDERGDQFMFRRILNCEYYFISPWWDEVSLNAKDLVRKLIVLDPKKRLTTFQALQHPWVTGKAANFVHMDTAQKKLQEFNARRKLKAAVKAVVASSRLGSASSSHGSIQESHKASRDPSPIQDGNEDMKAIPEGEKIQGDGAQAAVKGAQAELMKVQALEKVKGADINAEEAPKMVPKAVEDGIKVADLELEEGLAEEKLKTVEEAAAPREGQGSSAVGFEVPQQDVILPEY
As to the kind of experiment: Inhibition of CAMK4 at 1 uM.

The target in assay [16] is Mitogen-activated protein kinase 14 (Homo sapiens) (UniProt Q16539). In words: Inhibition of p38-alpha at 1 uM.
Chain of Mitogen-activated protein kinase 14 (Homo sapiens) (Q16539 whole entry): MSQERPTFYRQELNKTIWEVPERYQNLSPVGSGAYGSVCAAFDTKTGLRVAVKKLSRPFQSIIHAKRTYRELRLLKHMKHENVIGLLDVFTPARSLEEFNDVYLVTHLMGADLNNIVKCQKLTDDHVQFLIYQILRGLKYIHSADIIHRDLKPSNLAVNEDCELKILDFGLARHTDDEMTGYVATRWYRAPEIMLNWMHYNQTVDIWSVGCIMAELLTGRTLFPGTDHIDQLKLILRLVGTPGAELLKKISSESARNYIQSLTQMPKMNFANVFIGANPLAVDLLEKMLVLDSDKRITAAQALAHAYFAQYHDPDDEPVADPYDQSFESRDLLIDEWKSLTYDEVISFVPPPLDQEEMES
For assay [17], the target named is T3, Tyrosine-protein kinase Tec (Homo sapiens) (UniProt P42680).
T3 sequence (whole entry): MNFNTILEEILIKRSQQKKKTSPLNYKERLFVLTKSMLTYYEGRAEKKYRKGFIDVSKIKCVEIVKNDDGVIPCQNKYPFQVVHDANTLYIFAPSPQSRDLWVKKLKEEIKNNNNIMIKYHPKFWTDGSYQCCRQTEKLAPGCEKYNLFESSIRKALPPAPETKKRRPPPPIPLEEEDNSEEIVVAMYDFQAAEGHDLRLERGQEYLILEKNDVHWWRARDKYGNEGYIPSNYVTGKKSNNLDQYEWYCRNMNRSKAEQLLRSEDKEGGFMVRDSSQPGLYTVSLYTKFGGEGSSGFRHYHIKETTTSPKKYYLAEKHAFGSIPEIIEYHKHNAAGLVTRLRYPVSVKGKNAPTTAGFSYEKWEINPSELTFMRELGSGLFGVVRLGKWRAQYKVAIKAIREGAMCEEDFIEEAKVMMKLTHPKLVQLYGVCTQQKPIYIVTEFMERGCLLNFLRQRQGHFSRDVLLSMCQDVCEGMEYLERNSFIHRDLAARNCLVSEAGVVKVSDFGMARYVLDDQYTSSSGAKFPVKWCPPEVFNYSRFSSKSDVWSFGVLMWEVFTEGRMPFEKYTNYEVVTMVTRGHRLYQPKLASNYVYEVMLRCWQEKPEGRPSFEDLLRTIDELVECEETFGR
As to the kind of experiment: Inhibition of TEC at 1 uM.

In assay [18] the target is Dual specificity mitogen-activated protein kinase kinase 1 (Homo sapiens) (UniProt Q02750). As to the kind of experiment: Inhibition of MEK1 at 1 uM.
Chain of Dual specificity mitogen-activated protein kinase kinase 1 (Homo sapiens) (Q02750 whole entry): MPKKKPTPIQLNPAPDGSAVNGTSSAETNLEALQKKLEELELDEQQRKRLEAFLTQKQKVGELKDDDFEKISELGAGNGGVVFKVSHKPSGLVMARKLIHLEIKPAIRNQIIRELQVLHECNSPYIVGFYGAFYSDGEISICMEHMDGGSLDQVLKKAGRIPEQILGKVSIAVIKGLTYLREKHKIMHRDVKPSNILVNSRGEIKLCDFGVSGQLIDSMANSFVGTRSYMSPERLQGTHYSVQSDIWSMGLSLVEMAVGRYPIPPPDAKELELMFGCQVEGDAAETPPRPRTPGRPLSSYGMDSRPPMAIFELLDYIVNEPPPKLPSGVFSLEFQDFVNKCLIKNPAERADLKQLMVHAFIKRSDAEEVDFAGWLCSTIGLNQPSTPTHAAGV

The text below walks through data of ChEMBL document CHEMBL1165965, “Synthesis and structure-activity relationships of 1,2,3,4-tetrahydropyrido[2,3-b]pyrazines as potent and selective inhibitors of the anaplastic lymphoma kinase” (Bioorg Med Chem, 2010).

A value given as a limit tells only on which side of the number the result lay.

Chain of Atypical kinase COQ8A, mitochondrial (Homo sapiens) (Q8NI60 163-647 limits assumed): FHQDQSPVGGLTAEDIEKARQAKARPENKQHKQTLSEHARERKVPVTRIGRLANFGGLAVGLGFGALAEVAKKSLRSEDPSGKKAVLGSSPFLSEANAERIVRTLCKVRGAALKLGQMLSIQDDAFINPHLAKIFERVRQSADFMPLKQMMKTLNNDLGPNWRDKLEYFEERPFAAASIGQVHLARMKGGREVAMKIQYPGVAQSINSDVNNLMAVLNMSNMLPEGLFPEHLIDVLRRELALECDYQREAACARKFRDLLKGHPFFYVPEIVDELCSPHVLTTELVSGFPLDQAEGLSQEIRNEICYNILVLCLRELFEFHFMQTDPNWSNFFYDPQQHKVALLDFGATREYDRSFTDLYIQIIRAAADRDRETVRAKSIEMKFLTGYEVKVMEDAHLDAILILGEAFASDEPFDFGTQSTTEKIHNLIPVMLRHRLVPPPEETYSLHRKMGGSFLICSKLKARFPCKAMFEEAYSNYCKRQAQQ
Chain of Phosphorylase b kinase gamma catalytic chain, skeletal muscle/heart isoform (Homo sapiens) (Q16816 whole entry, looked up, the tested form may be a part, canonical isoform): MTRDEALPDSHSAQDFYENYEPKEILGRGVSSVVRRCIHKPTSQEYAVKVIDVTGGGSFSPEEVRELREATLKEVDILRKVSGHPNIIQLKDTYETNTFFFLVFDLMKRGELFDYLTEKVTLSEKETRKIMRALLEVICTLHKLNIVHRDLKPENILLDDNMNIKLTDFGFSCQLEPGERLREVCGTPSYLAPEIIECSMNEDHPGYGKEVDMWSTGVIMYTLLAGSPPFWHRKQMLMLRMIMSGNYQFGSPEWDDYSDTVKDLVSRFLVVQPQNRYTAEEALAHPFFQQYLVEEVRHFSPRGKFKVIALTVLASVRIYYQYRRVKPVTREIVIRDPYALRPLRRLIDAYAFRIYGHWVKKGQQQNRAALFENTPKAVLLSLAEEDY
Chain of Homeodomain-interacting protein kinase 2 (Homo sapiens) (Q9H2X6 whole entry, looked up): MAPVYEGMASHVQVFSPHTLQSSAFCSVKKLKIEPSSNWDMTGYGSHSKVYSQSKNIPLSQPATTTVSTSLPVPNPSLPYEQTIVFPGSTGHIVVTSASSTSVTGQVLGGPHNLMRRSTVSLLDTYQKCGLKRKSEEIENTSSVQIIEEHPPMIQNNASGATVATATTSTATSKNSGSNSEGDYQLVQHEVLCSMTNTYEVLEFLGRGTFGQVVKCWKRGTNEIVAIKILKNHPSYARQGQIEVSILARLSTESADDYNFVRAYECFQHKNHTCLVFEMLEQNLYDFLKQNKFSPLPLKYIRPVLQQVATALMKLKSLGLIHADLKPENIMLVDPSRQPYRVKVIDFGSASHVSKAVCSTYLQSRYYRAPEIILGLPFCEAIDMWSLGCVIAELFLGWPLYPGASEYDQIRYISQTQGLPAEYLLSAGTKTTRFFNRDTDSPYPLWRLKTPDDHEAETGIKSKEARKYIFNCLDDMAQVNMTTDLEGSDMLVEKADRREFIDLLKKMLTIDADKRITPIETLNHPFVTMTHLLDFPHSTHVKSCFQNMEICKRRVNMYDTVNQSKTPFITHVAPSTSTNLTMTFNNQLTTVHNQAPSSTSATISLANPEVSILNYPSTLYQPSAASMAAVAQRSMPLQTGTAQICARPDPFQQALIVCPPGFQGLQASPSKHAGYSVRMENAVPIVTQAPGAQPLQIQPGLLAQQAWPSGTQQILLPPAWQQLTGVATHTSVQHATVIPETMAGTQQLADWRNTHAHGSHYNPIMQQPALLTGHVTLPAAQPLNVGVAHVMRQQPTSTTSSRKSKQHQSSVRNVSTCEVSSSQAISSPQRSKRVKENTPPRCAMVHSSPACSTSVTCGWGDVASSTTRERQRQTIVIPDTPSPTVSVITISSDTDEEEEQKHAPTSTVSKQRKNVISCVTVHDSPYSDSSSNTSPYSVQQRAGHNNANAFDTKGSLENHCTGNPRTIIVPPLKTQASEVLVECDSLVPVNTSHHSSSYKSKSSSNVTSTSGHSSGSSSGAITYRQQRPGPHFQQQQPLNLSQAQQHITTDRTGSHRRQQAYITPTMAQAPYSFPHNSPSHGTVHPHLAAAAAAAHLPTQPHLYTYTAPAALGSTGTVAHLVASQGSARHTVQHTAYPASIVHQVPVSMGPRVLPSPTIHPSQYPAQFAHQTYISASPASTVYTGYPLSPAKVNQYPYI
Chain of Serine/threonine-protein kinase 26 (Homo sapiens) (Q9P289 2-416 limits assumed): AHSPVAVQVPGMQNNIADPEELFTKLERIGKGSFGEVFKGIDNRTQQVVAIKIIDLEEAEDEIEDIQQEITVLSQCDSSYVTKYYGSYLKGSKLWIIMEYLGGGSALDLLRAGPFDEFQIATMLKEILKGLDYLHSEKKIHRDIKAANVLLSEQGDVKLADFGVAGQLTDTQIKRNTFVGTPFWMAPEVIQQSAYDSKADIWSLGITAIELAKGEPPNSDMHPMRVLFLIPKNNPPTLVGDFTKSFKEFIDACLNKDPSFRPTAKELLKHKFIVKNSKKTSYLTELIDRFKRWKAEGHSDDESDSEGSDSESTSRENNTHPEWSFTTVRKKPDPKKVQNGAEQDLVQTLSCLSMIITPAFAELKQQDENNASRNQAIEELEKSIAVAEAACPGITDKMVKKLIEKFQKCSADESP
Chain of Mitogen-activated protein kinase 1 (Homo sapiens) (P28482 whole entry): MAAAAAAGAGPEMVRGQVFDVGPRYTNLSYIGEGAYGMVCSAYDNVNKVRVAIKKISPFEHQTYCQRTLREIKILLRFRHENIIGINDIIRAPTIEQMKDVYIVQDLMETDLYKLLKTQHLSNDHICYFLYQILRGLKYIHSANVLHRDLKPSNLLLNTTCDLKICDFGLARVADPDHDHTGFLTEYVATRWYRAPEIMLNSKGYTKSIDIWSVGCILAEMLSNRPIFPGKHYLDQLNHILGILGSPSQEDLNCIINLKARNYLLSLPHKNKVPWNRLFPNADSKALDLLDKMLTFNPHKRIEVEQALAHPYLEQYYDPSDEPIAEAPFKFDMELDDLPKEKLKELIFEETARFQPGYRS

As usually defined, the inhibition is the change of the read-out against control, counted positive when it falls. On to `CN1CCN(c2ccc(-c3cnc4c(c3)N(Cc3c(F)ccc(F)c3Cl)CCN4)cn2)CC1`, for which the inhibition in assay [1] was under 50%; in assay [2], under 50%; in assay [3], under 50%; in assay [4], under 50%; in [5], 76%; in [6], under 50%. The inhibition in assay [7], in [8], in assay [9], in assay [10], in assay [11] and in assay [12] was under 50% in each case. For the same compound, the inhibition in [13], in assay [14], in assay [15], in assay [16], in [17] and in assay [18] was under 50% in each case.

Turning to `CC(=O)N1CCN(c2cc(-c3cnc4c(c3)N(Cc3cc(Cl)ccc3C(F)(F)F)CCN4)ccn2)CC1`, the inhibition in assay [1], in [2], in assay [3], in assay [4], in assay [5] and in assay [6] was under 50% in each case. Moreover, the inhibition in [7], in [8], in assay [9], in assay [10], in assay [11] and in assay [12] was under 50% throughout. The inhibition in assay [13], in assay [14], in [15], in assay [16], in [17] and in assay [18] was under 50% in each case.
